Columns and labels:
[1] = biological target: T1, C-C chemokine receptor type 2 (Homo sapiens, UniProt P41597); assay: Antagonist activity at human CCR2 expressed in CHO cells assessed as inhibition of MCP1-induced [35S]-GTPgammaS binding after 3 hrs; assay type: functional, cell-based
Target sequence in this assay (P41597 whole entry): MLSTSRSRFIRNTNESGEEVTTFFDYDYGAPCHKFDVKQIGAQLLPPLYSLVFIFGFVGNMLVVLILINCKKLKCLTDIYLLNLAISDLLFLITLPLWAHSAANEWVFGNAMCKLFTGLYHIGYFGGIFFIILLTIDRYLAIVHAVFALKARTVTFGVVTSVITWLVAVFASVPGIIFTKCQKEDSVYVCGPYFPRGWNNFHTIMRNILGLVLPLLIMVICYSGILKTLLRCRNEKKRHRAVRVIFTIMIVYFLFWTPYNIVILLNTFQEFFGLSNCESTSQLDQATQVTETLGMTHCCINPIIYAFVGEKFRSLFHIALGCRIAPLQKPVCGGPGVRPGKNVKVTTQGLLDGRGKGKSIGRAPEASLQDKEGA

[2] = biological target: C-C chemokine receptor type 1 (Homo sapiens) (UniProt P32246); assay: Antagonist activity at human CCR1
[3] = Lipophilicity, log D of the compound; assay type: physicochemical; conditions: octanol/water
[4] = biological target: T1, C-C chemokine receptor type 2; assay: Antagonist activity at CCR2 in human THP1 cells assessed as inhibition of CCL2-induced chemotaxis at 1 uM in presence of 0.1% human serum; assay type: functional, cell-based; conditions: THP-1
Method in brief: (§1)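 Boyden chamber (48-well) chemotaxis of THP-1 cells stimulated with CCL2. Foetal bovine serum or human serum was added to the assay buffer.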
Target sequence in this assay (P41597 whole entry, looked up): as the sequence (P41597 whole entry) above

[5] = biological target: T1, C-C chemokine receptor type 2; assay: Antagonist activity at CCR2 in human THP1 cells assessed as inhibition of CCL2-induced chemotaxis at 1 uM in presence of 1% human serum; assay type: functional, cell-based; conditions: THP-1; method in brief: as §1
Target sequence in this assay (P41597 whole entry, looked up): as the sequence (P41597 whole entry) above

[6] = Oral bioavailability in rat; assay type: ADME, organism-based; conditions: in vivo
[7] = Half life in iv dosed in rat; assay type: ADME, organism-based; conditions: in vivo
[8] = Half life in po dosed in rat; assay type: ADME, organism-based; conditions: in vivo
[9] = Clearance in rat; assay type: ADME, organism-based; conditions: in vivo
[10] = species: Rattus norvegicus; assay: Volume of distribution in rat; assay type: ADME, organism-based; conditions: in vivo
[11] = biological target: Voltage-gated inwardly rectifying potassium channel KCNH2 (Homo sapiens, UniProt Q12809); assay: Binding affinity to human ERG by fluorescence-polarization binding assay
Chain of Voltage-gated inwardly rectifying potassium channel KCNH2 (Q12809 whole entry): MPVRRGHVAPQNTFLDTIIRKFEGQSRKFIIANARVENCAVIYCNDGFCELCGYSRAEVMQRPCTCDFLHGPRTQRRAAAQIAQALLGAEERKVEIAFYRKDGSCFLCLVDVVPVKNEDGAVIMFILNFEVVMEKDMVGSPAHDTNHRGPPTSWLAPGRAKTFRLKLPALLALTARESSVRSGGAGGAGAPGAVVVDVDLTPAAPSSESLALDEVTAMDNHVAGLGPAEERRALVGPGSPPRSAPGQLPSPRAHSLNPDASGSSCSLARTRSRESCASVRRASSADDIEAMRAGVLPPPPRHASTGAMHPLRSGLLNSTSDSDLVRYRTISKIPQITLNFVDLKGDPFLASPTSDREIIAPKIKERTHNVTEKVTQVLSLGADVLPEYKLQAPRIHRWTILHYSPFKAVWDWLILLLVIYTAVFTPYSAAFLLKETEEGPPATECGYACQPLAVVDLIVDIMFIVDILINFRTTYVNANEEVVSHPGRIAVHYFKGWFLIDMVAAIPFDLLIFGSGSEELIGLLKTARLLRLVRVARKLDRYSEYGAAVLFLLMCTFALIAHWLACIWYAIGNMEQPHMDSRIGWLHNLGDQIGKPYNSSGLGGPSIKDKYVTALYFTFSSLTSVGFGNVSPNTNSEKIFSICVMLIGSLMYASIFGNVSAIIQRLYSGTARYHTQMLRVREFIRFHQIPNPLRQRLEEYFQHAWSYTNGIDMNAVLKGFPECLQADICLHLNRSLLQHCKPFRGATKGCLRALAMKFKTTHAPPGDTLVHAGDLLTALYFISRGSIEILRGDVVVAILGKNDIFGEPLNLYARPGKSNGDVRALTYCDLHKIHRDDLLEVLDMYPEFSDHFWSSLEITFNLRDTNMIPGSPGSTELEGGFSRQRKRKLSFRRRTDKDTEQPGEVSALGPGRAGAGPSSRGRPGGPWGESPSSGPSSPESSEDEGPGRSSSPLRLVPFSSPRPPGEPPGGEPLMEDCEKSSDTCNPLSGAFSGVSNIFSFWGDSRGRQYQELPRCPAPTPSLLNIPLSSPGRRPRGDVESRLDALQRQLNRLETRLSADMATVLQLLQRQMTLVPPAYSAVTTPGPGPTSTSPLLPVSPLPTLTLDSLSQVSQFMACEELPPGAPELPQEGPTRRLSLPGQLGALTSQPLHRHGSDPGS

[12] = biological target: T2, Cytochrome P450 1A2 (Homo sapiens, UniProt P05177); assay: Inhibition of CYP1A2; assay type: ADME
T2 sequence (P05177 whole entry): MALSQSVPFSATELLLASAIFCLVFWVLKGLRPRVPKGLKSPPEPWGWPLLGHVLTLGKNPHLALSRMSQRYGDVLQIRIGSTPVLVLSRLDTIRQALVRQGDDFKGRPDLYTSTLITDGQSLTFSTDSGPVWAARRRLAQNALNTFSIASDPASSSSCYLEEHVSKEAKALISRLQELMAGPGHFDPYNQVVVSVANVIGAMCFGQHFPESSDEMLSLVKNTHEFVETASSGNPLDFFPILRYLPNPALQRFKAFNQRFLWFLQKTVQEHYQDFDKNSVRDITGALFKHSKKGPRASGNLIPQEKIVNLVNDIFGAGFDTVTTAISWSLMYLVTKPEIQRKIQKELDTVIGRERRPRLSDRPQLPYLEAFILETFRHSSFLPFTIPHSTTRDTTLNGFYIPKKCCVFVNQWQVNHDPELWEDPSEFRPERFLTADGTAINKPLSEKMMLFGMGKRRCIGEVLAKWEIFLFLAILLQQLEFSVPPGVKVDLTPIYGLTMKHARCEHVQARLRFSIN

[13] = biological target: Cytochrome P450 2C19 (Homo sapiens, UniProt P33261); assay: Inhibition of CYP2C19; assay type: ADME
Chain of Cytochrome P450 2C19 (P33261 whole entry): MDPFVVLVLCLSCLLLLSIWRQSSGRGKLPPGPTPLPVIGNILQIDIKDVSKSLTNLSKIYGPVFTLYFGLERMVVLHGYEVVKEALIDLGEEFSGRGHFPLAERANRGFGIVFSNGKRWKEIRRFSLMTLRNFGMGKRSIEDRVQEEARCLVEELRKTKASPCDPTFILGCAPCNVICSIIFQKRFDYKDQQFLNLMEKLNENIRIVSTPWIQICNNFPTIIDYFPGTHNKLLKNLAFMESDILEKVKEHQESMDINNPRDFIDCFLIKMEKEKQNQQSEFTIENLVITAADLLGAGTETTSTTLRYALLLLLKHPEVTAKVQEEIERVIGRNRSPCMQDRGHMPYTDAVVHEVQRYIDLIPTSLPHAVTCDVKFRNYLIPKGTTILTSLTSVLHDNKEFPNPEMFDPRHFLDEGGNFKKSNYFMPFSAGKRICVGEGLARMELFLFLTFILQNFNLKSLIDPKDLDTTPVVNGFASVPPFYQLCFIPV

[14] = biological target: Cytochrome P450 2C9 (Homo sapiens, UniProt P11712); assay: Inhibition of CYP2C9; assay type: ADME
Chain of Cytochrome P450 2C9 (P11712 whole entry): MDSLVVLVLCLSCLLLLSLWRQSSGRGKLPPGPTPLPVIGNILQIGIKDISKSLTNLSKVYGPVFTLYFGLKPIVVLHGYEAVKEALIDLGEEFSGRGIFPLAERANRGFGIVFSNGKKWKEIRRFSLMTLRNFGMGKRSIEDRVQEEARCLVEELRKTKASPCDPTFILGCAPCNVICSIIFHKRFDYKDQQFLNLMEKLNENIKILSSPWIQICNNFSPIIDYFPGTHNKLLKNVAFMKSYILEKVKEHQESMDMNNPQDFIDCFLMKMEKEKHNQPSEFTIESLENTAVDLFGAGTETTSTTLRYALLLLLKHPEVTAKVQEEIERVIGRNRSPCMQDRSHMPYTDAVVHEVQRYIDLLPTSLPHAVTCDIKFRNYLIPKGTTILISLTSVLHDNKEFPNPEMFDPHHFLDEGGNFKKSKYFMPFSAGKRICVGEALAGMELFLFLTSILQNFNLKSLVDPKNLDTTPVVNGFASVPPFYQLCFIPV

[15] = biological target: Cytochrome P450 2D6 (Homo sapiens, UniProt P10635); assay: Inhibition of CYP2D6; assay type: ADME
Chain of Cytochrome P450 2D6 (P10635 whole entry): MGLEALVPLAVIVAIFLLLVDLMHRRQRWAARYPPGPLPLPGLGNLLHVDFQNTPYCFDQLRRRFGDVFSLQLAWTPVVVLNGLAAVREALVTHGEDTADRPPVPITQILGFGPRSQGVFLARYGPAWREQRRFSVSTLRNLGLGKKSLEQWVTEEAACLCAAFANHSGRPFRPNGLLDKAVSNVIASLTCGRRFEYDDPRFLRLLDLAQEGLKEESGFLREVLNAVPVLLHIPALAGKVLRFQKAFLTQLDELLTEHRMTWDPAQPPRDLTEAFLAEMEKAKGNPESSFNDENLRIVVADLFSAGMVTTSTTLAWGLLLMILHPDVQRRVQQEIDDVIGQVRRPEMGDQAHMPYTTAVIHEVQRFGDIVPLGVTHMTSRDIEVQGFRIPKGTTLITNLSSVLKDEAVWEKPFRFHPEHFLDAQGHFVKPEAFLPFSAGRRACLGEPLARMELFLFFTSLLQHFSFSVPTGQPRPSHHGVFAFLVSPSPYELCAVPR

[16] = biological target: Cytochrome P450 3A4 (Homo sapiens, UniProt P08684); assay: Inhibition of CYP3A4; assay type: ADME
Chain of Cytochrome P450 3A4 (P08684 whole entry): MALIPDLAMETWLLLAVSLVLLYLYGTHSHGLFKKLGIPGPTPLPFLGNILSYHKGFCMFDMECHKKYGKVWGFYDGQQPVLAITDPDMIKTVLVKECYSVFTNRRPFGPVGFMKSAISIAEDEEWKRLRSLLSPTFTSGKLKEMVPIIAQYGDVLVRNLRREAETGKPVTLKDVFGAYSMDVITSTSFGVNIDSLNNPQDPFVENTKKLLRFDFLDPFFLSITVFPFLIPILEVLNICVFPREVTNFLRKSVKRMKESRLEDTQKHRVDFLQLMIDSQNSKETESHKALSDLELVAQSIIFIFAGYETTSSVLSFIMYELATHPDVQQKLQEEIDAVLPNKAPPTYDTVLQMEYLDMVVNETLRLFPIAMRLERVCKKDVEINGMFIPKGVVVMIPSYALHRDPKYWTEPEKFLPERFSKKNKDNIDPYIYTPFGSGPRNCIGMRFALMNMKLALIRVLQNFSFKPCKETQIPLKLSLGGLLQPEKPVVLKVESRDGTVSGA

[17] = biological target: T3, C-C chemokine receptor type 4 (Homo sapiens, UniProt P51679); assay: Antagonist activity at CCR4; assay type: functional
T3 sequence (P51679 whole entry): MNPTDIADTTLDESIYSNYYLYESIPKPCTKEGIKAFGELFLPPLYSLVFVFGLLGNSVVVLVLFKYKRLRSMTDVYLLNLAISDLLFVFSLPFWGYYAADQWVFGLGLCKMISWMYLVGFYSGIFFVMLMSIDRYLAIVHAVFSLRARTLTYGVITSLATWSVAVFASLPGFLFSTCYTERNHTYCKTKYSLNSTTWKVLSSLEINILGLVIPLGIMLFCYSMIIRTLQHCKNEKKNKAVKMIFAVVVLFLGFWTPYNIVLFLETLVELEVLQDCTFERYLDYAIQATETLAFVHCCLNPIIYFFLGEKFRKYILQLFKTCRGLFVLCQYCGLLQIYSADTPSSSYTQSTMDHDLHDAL

[18] = biological target: T4, C-C chemokine receptor type 5 (Homo sapiens, UniProt P51681); assay: Antagonist activity at CCR5 at 10 uM; assay type: functional; design: scale not given: the % may be the effect or the level left
[19] = biological target: T5, Albumin (Homo sapiens, UniProt P02768); assay: Binding affinity to immobilised human serum albumin by chromatographic analysis; assay type: ADME; conditions: isolated protein
T5 sequence (P02768 whole entry): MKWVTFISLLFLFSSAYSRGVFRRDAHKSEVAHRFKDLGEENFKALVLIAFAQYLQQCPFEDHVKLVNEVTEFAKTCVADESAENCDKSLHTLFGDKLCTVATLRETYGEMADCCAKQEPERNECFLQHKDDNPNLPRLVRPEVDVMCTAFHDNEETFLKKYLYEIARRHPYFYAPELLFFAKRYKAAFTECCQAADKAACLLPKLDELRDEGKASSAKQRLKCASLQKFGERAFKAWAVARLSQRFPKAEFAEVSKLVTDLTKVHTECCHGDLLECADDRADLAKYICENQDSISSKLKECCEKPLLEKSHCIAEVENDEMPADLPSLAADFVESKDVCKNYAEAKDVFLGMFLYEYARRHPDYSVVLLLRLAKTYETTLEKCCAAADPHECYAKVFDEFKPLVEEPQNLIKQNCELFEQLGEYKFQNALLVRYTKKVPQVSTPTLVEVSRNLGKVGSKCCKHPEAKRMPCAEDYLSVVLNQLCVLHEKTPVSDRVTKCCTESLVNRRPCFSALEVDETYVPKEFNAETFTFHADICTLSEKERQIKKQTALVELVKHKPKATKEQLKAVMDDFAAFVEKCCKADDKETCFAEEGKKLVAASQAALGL

[20] = biological target: T5, Albumin; assay: Binding affinity to immobilised human serum albumin by ultrafiltration and biacore method; assay type: ADME; conditions: isolated protein
[21] = biological target: C-C chemokine receptor type 1 (Homo sapiens) (UniProt P32246); assay: Antagonist activity at CCR1
[22] = biological target: T6, C-C chemokine receptor type 1 (Homo sapiens, UniProt P32246); assay: Antagonist activity at human CCR1 assessed as inhibition of MIP-1-alpha-induced [35S]-GTPgammaS binding after 3 to 4 hrs; assay type: functional
T6 sequence (P32246 whole entry): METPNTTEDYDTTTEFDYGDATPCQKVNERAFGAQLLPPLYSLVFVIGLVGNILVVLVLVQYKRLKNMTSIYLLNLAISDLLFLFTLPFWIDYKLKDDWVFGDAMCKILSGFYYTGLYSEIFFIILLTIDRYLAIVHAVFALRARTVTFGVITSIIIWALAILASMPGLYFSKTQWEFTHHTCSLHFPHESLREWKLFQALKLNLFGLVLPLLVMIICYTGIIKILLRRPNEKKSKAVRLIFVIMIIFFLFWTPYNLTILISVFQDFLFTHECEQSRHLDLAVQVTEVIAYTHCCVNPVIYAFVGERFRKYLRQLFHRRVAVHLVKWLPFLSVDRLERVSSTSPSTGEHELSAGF

[23] = biological target: C-C chemokine receptor type 2 (Mus musculus, UniProt P51683); assay: Antagonist activity at mouse CCR2; assay type: functional
[24] = biological target: T4, C-C chemokine receptor type 5; assay: Antagonist activity at CCR5; assay type: functional
Target sequence in this assay (P51681 whole entry): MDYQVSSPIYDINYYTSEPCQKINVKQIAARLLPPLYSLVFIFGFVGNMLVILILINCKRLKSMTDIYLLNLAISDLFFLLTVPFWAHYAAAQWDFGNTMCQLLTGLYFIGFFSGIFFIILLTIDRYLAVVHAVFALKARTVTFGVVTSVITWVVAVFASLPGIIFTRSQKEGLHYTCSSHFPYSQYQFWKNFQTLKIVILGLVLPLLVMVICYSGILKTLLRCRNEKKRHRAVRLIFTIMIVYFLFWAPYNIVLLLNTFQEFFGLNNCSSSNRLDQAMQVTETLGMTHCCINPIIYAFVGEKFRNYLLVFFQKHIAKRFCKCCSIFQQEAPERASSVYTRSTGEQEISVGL

[25] = biological target: T1, C-C chemokine receptor type 2; assay: Inhibition of CCR2-mediated chemotaxis in human THP1 cells assessed as half life of reversibility at 10 uM after assay buffer exchange; assay type: cell-based; conditions: THP-1
Method in brief: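 THP-1 cells were preincubated with compound at 10 µM for 30 min. The assay buffer was then exchanged and CCL2-driven chemotaxis was stimulated periodically to generate a reversibility curve. The half-life of reversibility was taken from this curve.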
Target sequence in this assay (P41597 whole entry, looked up): as the sequence (P41597 whole entry) above

Compound | Ki [1] | logD [3] | inhibition [4] | inhibition [5] | further results
N#Cc1ccc(Oc2ccccc2C(=O)O)c(NS(=O)(=O)c2ccc(Cl)cc2)c1 | 63.1 nM |  |  |  | Ki [2]: 1000 nM
O=C(O)c1ccc(Oc2ncc(Cl)cc2NS(=O)(=O)c2ccc(Cl)c(Cl)c2)cc1 | 3.16 nM | 0.4 |  |  | 
O=C(O)c1ccccc1Oc1ncccc1NS(=O)(=O)c1ccc(Cl)c(Cl)c1 | 31.6 nM |  | 60% | 41% | 
Cc1ncccc1Oc1ncc(Cl)cc1NS(=O)(=O)c1ccc(Cl)c(Cl)c1 | 10 nM | 2.7 | 72% | 50% | bioavailability [6]: 75%; half-life [7]: 0.8 h; half-life [8]: 2.3 h; clearance [9]: 4.3 mL/min/kg; Vd [10]: 0.34 L/kg; IC50 [11]: > 31600 nM; IC50 [12]: > 100000 nM; IC50 [13]: 22400 nM; IC50 [14]: 1350 nM; IC50 [15]: > 100000 nM; IC50 [16]: 19500 nM; Ki [17]: 1260 nM; Activity [18]: 40%
N#Cc1ccc(Oc2ncc(Cl)cc2NS(=O)(=O)c2ccc(Cl)c(Cl)c2)cn1 | 15.8 nM | 2.12 |  |  | 
Cc1ccc(NS(=O)(=O)c2ccc(Cl)cc2)c(Oc2ccccc2C(=O)O)c1 | 631 nM |  |  |  | Ki [21]: 631 nM
O=C(O)c1c(F)cccc1Oc1ncc(Cl)cc1NS(=O)(=O)c1ccc(Cl)c(Cl)c1 | 2 nM |  |  |  | 

Continued, in another order:

Ki [1] | logD [3] | inhibition [4] | inhibition [5] | Compound | further results
1.58 nM | 0.44 | 42% | 33% | O=C(O)c1cccc(Oc2ncc(Cl)cc2NS(=O)(=O)c2ccc(Cl)c(Cl)c2)c1 | 
10 nM | -0.67 | 17% | 0% | O=C(O)c1cncc(Oc2ncc(Cl)cc2NS(=O)(=O)c2ccc(Cl)c(Cl)c2)c1 | 
> 3160 nM |  |  |  | Cc1cccc(NS(=O)(=O)c2ccc(Cl)cc2)c1Oc1ccccc1C(=O)O | Ki [2]: > 3160 nM
20 nM | 2.32 | 36% | 5.4% | O=S(=O)(Nc1cc(Cl)cnc1Oc1cccnc1)c1ccc(Cl)c(Cl)c1 | Activity [19]: > 98%; Activity [20]: > 99.5%
> 3160 nM |  |  |  | O=C(O)c1ccccc1Oc1cccc(F)c1NS(=O)(=O)c1ccc(Cl)cc1 | Ki [21]: > 3160 nM
398 nM |  |  |  | O=C(O)c1ccccc1Oc1c(Cl)cccc1NS(=O)(=O)c1ccc(Cl)cc1 | Ki [2]: 501 nM
251 nM |  |  |  | O=C(O)c1ccccc1Oc1ccccc1NS(=O)(=O)c1ccc(Cl)cc1 | Ki [22]: 316 nM; Ki [23]: 2000 nM
5.01 nM |  |  |  | O=C(O)c1ccccc1Oc1ccc(Cl)cc1NS(=O)(=O)c1ccc(Cl)s1 | 
1.26 nM | 0.8 | 67% | 37% | O=C(O)c1ccccc1Oc1ncc(Cl)cc1NS(=O)(=O)c1ccc(Cl)c(Cl)c1 | bioavailability [6]: 97%; half-life [7]: 4.5 h; half-life [8]: 4.5 h; clearance [9]: 0.71 mL/min/kg; Vd [10]: 0.12 L/kg; IC50 [11]: > 31600 nM; IC50 [12]: 39800 nM; IC50 [13]: 39800 nM; IC50 [14]: 21400 nM; IC50 [15]: 100000 nM; IC50 [16]: 100000 nM; Ki [17]: 794 nM; IC50 [24]: 251 nM; T1/2 [25]: 4.67 h
7.94 nM |  |  |  | O=C(O)c1ccccc1Oc1ccc(Cl)cc1NS(=O)(=O)c1cccc(Cl)c1 | 
